In assay [1] the test system is MEF A1-2A-BIM cells, caspase-3/7 luminescence. Briefly: caspase-3/7 readout of A1 inhibition in A1-2A-BIM fibroblasts – cell-based, MEF A1-2A-BIM, luminescence, dry powder, set 4, dose response (AID 504347). In outline: (§1)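 Assay system: Mouse embryonic fibroblasts co-expressing A1-2A-BIM construct | Medium: RPMI-1640, 10% FBS | Timing: 3 h compound at 37 °C, 1 h reagent at RT | Measured by: Caspase-3/7 DEVD-luciferin luminescence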

Assay in assay [2]: as above
The conditions noted are these: MEF A1-2A-BIM cells, caspase-3/7 luminescence; at 35 µM (top of the series). The method in brief:
as §1

The structures appear in SMILES notation. Calls of active or inactive are those of the source.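 How the source made its calls: active means fitted curve climbs past 10% caspase activation, relative to the positive control, at or below the top valid tested dose; inactive means the rest, including activity in the opposite direction.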

With `O=c1c([N+](=O)[O-])c(Cl)c2ccccc2n1Cc1ccccc1`, the AC10 in assay [1] is 2.53 µM.

`Cn1c(=O)c([N+](=O)[O-])c(Cl)c2ccccc21`: the AC10 in assay [1] is 0.96 µM.

Take `O=c1[nH]c2ccccc2c(Cl)c1[N+](=O)[O-]`: the AC10 in assay [1] is 2.8 µM.

For the compound `O=C(COc1ccc(Cl)cc1Cl)NNc1nc(N2CCOCC2)nc(N2CCOCC2)n1`, the AC10 in assay [1] is 28.5 µM.

As for `COCCn1c(=O)c([N+](=O)[O-])c(Sc2ccc(C)cc2)c2ccccc21`, in assay [1], the AC10 was 6.43 µM.

Take `COc1ccc(CCNc2nc(N3CCOCC3)nc(N3CCOCC3)n2)cc1OC`: the caspase activation in assay [2] is 4.68% (inactive).

Consider `Cc1ccc(Sc2c([N+](=O)[O-])c(=O)n(Cc3ccccc3)c3ccccc23)cc1`, for which, in assay [1], the AC10 is 17.8 µM.

Take `C/C(=N\Nc1nc(N2CCCCC2)nc(N2CCCCC2)n1)c1ccc(F)cc1`: the caspase activation in assay [2] was 0.602% (inactive).

In the case of `Cn1c(=O)c([N+](=O)[O-])c(-n2cnc3ccccc32)c2ccccc21`, the AC10 in assay [1] is 8.18 µM.

With `Cc1ccc(Sc2c(Sc3ccc(C)cc3)c3ccccc3n(C)c2=O)cc1`, the caspase activation in assay [2] is -0.138% (inactive).

In the case of `COCCn1c(=O)c(Sc2ccc(C)cc2)c(Sc2ccc(C)cc2)c2ccccc21`, in assay [1], the AC10 is 20.2 µM.

As for `CCn1c(=O)c([N+](=O)[O-])c(Sc2ccc(C)cc2)c2ccccc21`, in assay [1], the AC10 was 15 µM.

Source of the values: PubChem BioAssay AID504347 (Broad Institute, 2011).
